Drawing on ChEMBL document CHEMBL4364333, “High-throughput screening of bioactive compounds via new catalytic reaction in the pooled mixture” (Bioorg Med Chem Lett, 2019), this text covers Activity and inhibition for 14 compounds.

Activity calls are given as the source filed them. No cut-off for these calls is given here.

Format in all cases: cell-based
For data set [1], the system named is HeLa. The data set is described as follows: Cytotoxicity against human HeLa cells expressing alkaline phosphatase assessed as reduction in cell viability at 40 uM incubated for 3 hrs by WST-1 assay. In a few lines:
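HeLa cells stably expressing soluble secretory alkaline phosphatase, seeded at equal numbers, exposed to diluted test material for 3 h. Cytotoxicity read out as the number of live cells.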
Background: Tetrazolium dyes change colour on reduction, which living cells bring about.

Data set [2] relates to HeLa. The data set is described as follows: Inhibition of alkaline phosphatase secretion in human HeLa cells at 18 uM incubated for 3 hrs. In a few lines: (§1)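 HeLa cells stably expressing soluble secretory alkaline phosphatase, seeded at equal cell numbers, were incubated with the test sample for 3 h. Alkaline phosphatase enzymatic activity in the culture medium was measured as the secretion read-out. Live cell number was counted in parallel to assess cytotoxicity.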

Data set [3] relates to HeLa. The data set is described as follows: Inhibition of alkaline phosphatase secretion in human HeLa cells incubated for 3 hrs. The method in brief:
(§2)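 HeLa cells stably expressing soluble secretory alkaline phosphatase, seeded at equal numbers, exposed to diluted test material for 3 h. Secretion read out as alkaline phosphatase enzymatic activity in the culture medium.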

In data set [4] the test system is HeLa. The data set is described as follows: Inhibition of alkaline phosphatase secretion in human HeLa cells at 40 uM incubated for 3 hrs. In a few lines:
as §2

For data set [5], the system named is HeLa. The experiment in a line: Inhibition of alkaline phosphatase secretion in human HeLa cells at 50 uM incubated for 3 hrs. The method in brief:
as §1

As for `Cn1cc(C(c2cn(C)c3ccccc23)C(F)(F)F)c2ccccc21`, the Activity entry in data set [1] is given as “Non-Toxic”.
The same measure, in the same setting: then `Fc1ccc2[nH]cc(C(c3c[nH]c4ccccc34)C(F)(F)F)c2c1` (centres undefined), with “Non-Toxic”.
`C[C@H]1CCC/C=C/[C@@H]2C[C@H](O)C[C@H]2[C@H](O)/C=C/C(=O)O1`: the inhibition entry in data set [2] was “Active”.
As for `FC(F)(F)C(c1c[nH]c2ccc(Br)cc12)c1c[nH]c2ccc(Br)cc12`, the Activity result in data set [1] is “Non-Toxic”. Moreover, the inhibition entry in data set [3] is “Active”.
Regarding `FC(F)(F)C(c1c[nH]c2ccccc12)c1c[nH]c2ccccc12`, the Activity entry in data set [1] was “Non-Toxic”. For the same compound, in data set [4], the inhibition result is “Active”.
Regarding `Cn1cc(C(c2c[nH]c3ccccc23)C(F)(F)C(F)(F)F)c2ccccc21` (centres undefined), the Activity entry in data set [1] was “Non-Toxic”.
As to `FC(F)(F)C(F)(F)C(c1c[nH]c2ccccc12)c1c[nH]c2ccccc12`, the Activity result in data set [1] is listed as “Non-Toxic”. Moreover, the inhibition result in data set [3] is “Active”.
Take `FC(F)(F)C(c1c[nH]c2ccccc12)c1c[nH]c2ccc(Br)cc12` (centres undefined): the Activity result in data set [1] is listed as “Non-Toxic”. Also, the inhibition entry in data set [3] is “Active”.
Regarding `Cn1cc(C(c2cn(C)c3ccccc23)C(F)(F)C(F)(F)F)c2ccccc21`, the Activity entry in data set [1] is “Non-Toxic”.
On the same count and under the same terms, then `FC(F)(F)C(F)(F)C(c1c[nH]c2ccc(Br)cc12)c1c[nH]c2ccc(Br)cc12`, with “Non-Toxic”; and `Cn1cc(C(c2c[nH]c3ccccc23)C(F)(F)F)c2ccccc21` (centres undefined), with “Non-Toxic”.
For the compound `Fc1cc(F)c2c(c1)[C@H]1CCC[C@H]1C(c1cccnc1)N2` (some centres undefined), the inhibition entry in data set [5] is “Active”.
Take `Fc1ccc2[nH]cc(C(c3c[nH]c4ccc(F)cc34)C(F)(F)F)c2c1`: the Activity entry in data set [1] is recorded as “Non-Toxic”.
On to `COc1ccc2[nH]cc(C(c3c[nH]c4ccccc34)C(F)(F)F)c2c1` (centres undefined), for which, in data set [1], the Activity result is on record as “Non-Toxic”. Also, the inhibition entry in data set [3] is “Active”.
